# Reference: ChEMBL document CHEMBL5653631, “A Potent and Selective ULK1 Inhibitor Suppresses Autophagy and Sensitizes Cancer Cells to Nutrient Stress” (iScience, 2018)
# How the values were obtained:
# [1] = organism: Homo sapiens; test: Inhibition of human recombinant ABL at 500 nM in presence of ATP by radiometric assay relative to control
# Method in brief: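 Panel of 327 recombinant human kinases in radiometric activity assays, each screened in duplicate at a single inhibitor concentration; percent activity remaining relative to vehicle control, percent inhibition taken as 100 minus activity remaining.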
# [2] = target: T1, G protein-coupled receptor kinase 3 (Homo sapiens) (UniProt P35626); test: Inhibition of human recombinant BARK2 at 500 nM related to control ULK1
# T1 sequence (whole entry): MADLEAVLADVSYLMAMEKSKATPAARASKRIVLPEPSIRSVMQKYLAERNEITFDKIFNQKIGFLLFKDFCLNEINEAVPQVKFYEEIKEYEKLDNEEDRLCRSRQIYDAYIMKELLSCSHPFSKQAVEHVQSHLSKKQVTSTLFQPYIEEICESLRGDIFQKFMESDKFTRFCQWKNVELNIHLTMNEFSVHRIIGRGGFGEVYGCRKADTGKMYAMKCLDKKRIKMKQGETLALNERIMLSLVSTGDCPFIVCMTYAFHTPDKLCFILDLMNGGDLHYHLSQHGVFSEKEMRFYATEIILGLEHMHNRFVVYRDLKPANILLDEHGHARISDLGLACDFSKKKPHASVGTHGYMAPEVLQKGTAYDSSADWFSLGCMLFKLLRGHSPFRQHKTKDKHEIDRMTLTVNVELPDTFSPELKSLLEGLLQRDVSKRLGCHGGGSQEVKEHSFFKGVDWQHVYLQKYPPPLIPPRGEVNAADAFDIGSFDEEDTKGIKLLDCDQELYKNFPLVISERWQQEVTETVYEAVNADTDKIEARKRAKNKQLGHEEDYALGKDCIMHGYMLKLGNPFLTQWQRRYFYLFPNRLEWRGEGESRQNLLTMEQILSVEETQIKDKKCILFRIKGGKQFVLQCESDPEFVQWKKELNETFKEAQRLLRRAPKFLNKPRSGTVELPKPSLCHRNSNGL
# [3] = target: T2, NUAK family SNF1-like kinase 1 (Homo sapiens) (UniProt O60285); test: Inhibition of human recombinant NuaK1 at 500 nM related to control ULK1
# T2 sequence (whole entry): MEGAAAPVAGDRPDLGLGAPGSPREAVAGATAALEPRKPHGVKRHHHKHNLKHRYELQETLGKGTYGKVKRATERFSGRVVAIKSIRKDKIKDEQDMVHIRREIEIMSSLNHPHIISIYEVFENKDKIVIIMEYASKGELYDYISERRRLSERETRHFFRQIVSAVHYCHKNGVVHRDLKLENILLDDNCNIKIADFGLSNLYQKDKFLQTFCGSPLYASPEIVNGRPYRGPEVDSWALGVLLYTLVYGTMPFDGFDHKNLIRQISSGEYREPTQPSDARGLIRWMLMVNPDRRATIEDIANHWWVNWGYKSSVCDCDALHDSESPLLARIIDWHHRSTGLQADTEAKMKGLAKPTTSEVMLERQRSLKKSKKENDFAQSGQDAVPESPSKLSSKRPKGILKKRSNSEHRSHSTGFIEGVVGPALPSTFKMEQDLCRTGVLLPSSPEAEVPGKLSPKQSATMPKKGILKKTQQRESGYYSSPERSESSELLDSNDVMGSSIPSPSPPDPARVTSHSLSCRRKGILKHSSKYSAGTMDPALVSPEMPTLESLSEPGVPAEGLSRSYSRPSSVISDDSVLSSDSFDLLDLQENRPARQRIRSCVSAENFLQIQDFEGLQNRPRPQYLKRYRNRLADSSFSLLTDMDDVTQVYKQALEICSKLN
# [4] = target: T3, cGMP-dependent protein kinase 2 (Homo sapiens) (UniProt Q13237); test: Inhibition of human recombinant PKG2 at 500 nM related to control ULK1
# T3 sequence (whole entry): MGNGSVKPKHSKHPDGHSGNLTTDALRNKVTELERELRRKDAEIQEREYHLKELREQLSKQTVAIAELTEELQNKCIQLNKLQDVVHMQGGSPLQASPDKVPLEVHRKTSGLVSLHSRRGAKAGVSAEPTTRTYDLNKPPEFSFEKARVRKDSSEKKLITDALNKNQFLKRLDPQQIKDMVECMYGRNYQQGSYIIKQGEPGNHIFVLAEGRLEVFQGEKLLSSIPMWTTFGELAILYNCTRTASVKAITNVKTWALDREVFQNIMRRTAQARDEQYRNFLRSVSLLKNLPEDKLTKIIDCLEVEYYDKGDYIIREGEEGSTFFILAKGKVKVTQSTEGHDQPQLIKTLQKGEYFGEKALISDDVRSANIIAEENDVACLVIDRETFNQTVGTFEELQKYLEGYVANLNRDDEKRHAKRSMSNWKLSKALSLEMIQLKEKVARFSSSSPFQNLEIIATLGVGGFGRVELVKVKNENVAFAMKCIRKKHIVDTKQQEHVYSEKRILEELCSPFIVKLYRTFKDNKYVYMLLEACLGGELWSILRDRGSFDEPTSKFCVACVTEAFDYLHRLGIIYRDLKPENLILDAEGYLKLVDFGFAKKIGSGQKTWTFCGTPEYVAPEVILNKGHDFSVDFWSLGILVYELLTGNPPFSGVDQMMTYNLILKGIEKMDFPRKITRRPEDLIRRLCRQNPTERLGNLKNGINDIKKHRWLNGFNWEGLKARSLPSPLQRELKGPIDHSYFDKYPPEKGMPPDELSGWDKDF
# [5] = target: Tyrosine-protein kinase CSK (Homo sapiens) (UniProt P41240); test: Inhibition of human recombinant CSK at 15 nM in presence of ATP by radiometric assay relative to control
# [6] = target: Fibroblast growth factor receptor 3 (Homo sapiens) (UniProt P22607); test: Inhibition of human recombinant FGFR3 at 15 nM related to control ULK1
# [7] = target: Ephrin type-A receptor 7 (Homo sapiens) (UniProt Q15375); test: Inhibition of human recombinant EphA7 at 40 nM in presence of ATP by radiometric assay relative to control
# [8] = target: Serine/threonine-protein kinase/endoribonuclease IRE1 (Homo sapiens) (UniProt O75460); test: Inhibition of human recombinant IRE1 at 40 nM in presence of ATP by radiometric assay relative to control
# [9] = target: Tyrosine-protein kinase ABL2 (Homo sapiens) (UniProt P42684); test: Inhibition of human recombinant ABL2 at 40 nM related to control ULK1
# Method in brief: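 Radiometric activity assays in a panel of 327 human recombinant kinases, each run in duplicate at one inhibitor concentration. Activity remaining is expressed as percent of vehicle control, and percent inhibition is calculated as 100% minus percent activity remaining.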
# Sequence of Tyrosine-protein kinase CSK (Homo sapiens) (P41240 2-450 limits assumed): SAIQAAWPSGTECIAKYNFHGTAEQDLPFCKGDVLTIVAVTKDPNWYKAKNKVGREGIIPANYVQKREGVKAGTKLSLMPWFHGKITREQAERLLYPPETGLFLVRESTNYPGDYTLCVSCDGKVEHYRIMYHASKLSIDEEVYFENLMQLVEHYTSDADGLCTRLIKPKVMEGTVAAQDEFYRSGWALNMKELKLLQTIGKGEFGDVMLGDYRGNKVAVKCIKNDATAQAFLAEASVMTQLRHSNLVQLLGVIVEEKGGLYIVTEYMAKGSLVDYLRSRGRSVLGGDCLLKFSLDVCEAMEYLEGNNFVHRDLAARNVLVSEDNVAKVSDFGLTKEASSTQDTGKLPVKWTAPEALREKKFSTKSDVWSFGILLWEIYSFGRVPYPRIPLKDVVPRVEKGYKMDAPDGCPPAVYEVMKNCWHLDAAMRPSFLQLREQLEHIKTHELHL
# Sequence of Fibroblast growth factor receptor 3 (Homo sapiens) (P22607 23-806 limits assumed): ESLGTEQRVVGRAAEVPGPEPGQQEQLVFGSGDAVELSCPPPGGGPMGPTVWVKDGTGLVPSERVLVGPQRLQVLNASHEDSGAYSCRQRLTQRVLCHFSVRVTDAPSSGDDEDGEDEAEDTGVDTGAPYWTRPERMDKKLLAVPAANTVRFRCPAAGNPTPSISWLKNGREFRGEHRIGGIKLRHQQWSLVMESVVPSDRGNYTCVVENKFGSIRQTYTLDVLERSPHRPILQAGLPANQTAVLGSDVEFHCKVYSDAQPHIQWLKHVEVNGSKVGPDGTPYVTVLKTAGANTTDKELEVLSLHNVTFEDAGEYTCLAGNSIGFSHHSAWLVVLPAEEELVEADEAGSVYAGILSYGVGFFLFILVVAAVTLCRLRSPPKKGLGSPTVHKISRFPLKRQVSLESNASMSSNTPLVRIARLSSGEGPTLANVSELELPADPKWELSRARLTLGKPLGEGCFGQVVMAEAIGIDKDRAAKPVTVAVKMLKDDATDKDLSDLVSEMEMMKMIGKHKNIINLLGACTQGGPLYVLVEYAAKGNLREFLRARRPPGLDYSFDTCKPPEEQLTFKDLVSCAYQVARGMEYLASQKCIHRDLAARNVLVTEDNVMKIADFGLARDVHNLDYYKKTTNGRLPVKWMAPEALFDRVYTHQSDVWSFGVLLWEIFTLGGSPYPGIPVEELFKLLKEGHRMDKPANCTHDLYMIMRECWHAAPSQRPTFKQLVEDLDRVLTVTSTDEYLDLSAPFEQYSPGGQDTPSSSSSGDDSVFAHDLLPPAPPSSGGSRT
# Sequence of Tyrosine-protein kinase ABL2 (Homo sapiens) (P42684 whole entry): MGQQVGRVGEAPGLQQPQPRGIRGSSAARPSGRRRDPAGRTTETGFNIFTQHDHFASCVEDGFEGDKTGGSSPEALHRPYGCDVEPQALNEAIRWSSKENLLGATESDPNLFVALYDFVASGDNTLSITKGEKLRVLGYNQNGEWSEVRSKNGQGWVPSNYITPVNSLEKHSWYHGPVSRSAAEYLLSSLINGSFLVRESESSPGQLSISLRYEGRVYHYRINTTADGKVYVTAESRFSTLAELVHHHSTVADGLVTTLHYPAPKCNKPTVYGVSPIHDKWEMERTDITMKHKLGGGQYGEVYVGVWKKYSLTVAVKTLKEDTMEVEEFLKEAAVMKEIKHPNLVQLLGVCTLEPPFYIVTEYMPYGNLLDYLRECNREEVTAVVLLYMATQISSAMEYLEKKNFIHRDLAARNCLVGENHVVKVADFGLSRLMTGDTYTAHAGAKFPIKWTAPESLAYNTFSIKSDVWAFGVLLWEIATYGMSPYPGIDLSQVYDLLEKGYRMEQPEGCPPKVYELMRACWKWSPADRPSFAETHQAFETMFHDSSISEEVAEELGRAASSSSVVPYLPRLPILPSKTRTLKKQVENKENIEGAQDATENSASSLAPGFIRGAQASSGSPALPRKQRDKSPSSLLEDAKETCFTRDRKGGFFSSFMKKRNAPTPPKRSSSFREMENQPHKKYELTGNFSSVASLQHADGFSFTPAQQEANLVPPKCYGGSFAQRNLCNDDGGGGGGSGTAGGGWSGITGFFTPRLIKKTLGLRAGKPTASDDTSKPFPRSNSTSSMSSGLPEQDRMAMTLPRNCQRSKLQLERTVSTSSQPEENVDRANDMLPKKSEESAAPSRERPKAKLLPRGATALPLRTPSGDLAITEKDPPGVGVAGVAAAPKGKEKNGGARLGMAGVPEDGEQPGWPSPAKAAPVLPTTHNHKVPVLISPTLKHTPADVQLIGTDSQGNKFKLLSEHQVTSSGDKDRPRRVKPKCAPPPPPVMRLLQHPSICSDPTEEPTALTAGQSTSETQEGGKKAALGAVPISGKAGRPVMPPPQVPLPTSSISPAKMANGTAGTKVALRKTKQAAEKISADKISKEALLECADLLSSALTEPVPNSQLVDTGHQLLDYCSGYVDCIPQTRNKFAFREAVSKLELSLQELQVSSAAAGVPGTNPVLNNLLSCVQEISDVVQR
# Sequence of Serine/threonine-protein kinase/endoribonuclease IRE1 (Homo sapiens) (O75460 19-977 limits assumed): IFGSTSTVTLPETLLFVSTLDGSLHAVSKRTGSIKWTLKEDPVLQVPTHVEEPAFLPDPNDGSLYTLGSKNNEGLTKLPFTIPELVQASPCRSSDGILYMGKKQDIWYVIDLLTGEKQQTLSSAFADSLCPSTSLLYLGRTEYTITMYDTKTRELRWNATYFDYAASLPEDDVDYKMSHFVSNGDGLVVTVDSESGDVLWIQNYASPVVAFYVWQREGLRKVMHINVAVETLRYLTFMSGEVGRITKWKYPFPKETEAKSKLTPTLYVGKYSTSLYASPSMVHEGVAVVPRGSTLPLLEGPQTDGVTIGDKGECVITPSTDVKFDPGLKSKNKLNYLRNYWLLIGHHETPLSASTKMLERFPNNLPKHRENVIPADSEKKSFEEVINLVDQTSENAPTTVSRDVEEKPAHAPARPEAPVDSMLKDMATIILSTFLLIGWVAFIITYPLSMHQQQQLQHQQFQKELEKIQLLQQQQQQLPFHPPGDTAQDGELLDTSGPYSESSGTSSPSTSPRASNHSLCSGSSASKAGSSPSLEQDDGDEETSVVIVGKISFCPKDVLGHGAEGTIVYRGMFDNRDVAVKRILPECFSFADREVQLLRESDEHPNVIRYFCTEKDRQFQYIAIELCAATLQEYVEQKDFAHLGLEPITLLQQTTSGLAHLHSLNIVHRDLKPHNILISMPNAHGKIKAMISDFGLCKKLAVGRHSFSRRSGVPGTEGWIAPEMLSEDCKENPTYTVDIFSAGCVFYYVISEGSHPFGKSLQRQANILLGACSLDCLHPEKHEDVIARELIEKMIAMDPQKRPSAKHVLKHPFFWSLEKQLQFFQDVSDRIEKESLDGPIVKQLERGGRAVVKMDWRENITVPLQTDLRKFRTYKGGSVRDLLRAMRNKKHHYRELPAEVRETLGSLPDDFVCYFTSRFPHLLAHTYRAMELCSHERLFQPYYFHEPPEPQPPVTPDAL
# Sequence of Ephrin type-A receptor 7 (Homo sapiens) (Q15375 28-998 limits assumed): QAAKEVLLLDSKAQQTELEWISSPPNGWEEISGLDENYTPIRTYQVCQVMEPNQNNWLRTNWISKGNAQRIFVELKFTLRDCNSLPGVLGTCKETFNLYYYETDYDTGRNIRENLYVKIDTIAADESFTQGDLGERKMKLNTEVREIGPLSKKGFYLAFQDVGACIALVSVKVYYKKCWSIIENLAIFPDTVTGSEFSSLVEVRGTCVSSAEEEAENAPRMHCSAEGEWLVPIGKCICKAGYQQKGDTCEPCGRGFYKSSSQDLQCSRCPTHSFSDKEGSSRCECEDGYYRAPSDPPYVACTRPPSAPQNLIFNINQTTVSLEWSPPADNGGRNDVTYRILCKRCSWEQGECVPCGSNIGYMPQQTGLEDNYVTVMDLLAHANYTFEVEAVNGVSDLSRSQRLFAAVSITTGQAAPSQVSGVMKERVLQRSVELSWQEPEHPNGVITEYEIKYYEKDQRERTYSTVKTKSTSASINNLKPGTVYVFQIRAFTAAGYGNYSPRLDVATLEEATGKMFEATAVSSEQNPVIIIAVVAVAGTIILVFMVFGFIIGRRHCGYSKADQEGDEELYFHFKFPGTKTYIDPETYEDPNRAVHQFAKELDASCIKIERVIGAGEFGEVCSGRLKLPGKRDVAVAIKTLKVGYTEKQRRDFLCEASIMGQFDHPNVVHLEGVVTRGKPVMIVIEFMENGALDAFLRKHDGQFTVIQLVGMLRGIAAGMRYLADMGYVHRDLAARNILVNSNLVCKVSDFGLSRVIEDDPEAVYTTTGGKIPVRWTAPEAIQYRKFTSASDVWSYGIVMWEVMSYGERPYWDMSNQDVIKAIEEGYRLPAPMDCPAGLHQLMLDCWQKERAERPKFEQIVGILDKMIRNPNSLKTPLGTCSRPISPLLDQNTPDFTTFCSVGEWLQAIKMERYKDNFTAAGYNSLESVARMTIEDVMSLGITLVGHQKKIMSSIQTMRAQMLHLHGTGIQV
smiles,measurement,setting,value
CNC(=O)c1ccccc1Oc1nc(Nc2cc(OC)c(OC)c(OC)c2)ncc1Br,inhibition,[1],14%
same,fold change (FC),[2],0.09
same,fold change (FC),[3],0.96
same,fold change (FC),[4],0.03
CC(C)[C@H](NC(=O)c1cc(-c2cnn3cc(-c4ccc(OCCN5CCCCC5)cc4)cnc23)cs1)C(F)(F)F,inhibition,[5],12%
same,fold change (FC),[6],0
O=C(N[C@@H](C1CC1)C(F)(F)F)c1cc(-c2cnn3cc(-c4ccc(F)cc4)cnc23)cs1,inhibition,[7],0%
same,inhibition,[8],0%
same,fold change (FC),[9],0.1
